# Laboratory results: ChEMBL document CHEMBL1154198, “Chemical genetics of Plasmodium falciparum” (Nature, 2010)
# Key:
# Toxoplasma gondii = experiment: ST_JUDE: Growth inhibition of to Toxoplasma gondii, in human U-2OS cells, as measured by luciferase.; assay type: functional, organism-based; conditions: RH, U2OS
# In short: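 T. gondii parasites engineered to express luciferase; drug sensitivity read by luminescence.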
# Trypanosoma brucei = experiment: ST_JUDE: Cytotoxicity using luciferase to measure ATP as an indicator of the viability of Trypanosoma brucei; assay type: functional, organism-based
# Leishmania major = experiment: ST_JUDE: Cytotoxicity using Alamar Blue to measure viability of Leishmania major; assay type: functional, organism-based
# In short: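 L. major promastigotes; drug susceptibility read with Alamar Blue.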
# Plasmodium falciparum [1] = experiment: ST_JUDE: Cytotoxicity against Plasmodium falciparum W2; assay type: functional, organism-based
# [2] = ST_JUDE: Cytotoxicity using luciferase to measure ATP as an indicator of the viability of human epithelial embryonic kidney cells (HEK293); assay type: toxicity, cell-based
# [3] = ST_JUDE: Cytotoxicity using luciferase to measure ATP as an indicator of the viability of human epithelial hepatocellular carcinoma cells (HepG2); assay type: toxicity, cell-based
# Plasmodium falciparum [4] = experiment: ST_JUDE: Plasmodium falciparum K1 EC50 (uM) as measured by SYBR green dye; assay type: functional, organism-based
# Plasmodium falciparum [5] = experiment: ST_JUDE: Cytotoxicity against Plasmodium falciparum V1/S; assay type: functional, organism-based
# Plasmodium falciparum [6] = experiment: ST_JUDE: Plasmodium falciparum 3D7 EC50 (uM) as measured by SYBR green dye; assay type: functional, organism-based
# Plasmodium falciparum [7] = experiment: ST_JUDE: Cytotoxicity against Plasmodium falciparum Dd2; assay type: functional, organism-based
# Plasmodium falciparum [8] = experiment: ST_JUDE: Cytotoxicity against Plasmodium falciparum D10 transfected with yeast DHOD; assay type: functional, organism-based
# Plasmodium falciparum [9] = experiment: ST_JUDE: Cytotoxicity against Plasmodium falciparum 3D7; assay type: functional, organism-based
# In short: (§1)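 Asexual P. falciparum grown in human erythrocytes, exposed to compounds for 72 h, and growth read as the DNA quantity in treated versus control cultures. Dose-response run at 12 concentrations from 10 μM to 5 nM.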
# Plasmodium falciparum [10] = experiment: ST_JUDE: Cytotoxicity against Plasmodium falciparum SB-A6; assay type: functional, organism-based
# Plasmodium falciparum [11] = experiment: ST_JUDE: Cytotoxicity against Plasmodium falciparum K1; assay type: functional, organism-based; in short: as §1
# [12] = ST_JUDE: Cytotoxicity using luciferase to measure ATP as an indicator of the viability of human Burkitt''s lymphoma lymphoblast cells (Raji); assay type: toxicity, cell-based
# [13] = ST_JUDE: Cytotoxicity using luciferase to measure ATP as an indicator of the viability of human foreskin fibroblast cells (BJ); assay type: toxicity, cell-based
SMILES,EC50 (Toxoplasma gondii) [nM],EC50 (Trypanosoma brucei) [nM],EC50 (Leishmania major) [nM],EC50 (Plasmodium falciparum [1]) [nM],EC50 [2] [nM],EC50 [3] [nM],EC50 (Plasmodium falciparum [4]) [nM],EC50 (Plasmodium falciparum [5]) [nM],EC50 (Plasmodium falciparum [6]) [nM],EC50 (Plasmodium falciparum [7]) [nM],EC50 (Plasmodium falciparum [8]) [nM],EC50 (Plasmodium falciparum [9]) [nM],EC50 (Plasmodium falciparum [10]) [nM],EC50 (Plasmodium falciparum [11]) [nM],EC50 [12] [nM],EC50 [13] [nM]
Cc1cccc(N2CCN(Cc3cc(Br)ccc3O)CC2)c1C,> 15300,> 26700,> 11900,> 7160,> 27900,> 27900,153,255,425,521,576,372,699,178,> 27900,> 27900
CCCO/C(O)=C1\C(C)=NC2=C(C(=O)CC(c3ccc(OC)c(OC)c3)C2)C1c1ccccc1Cl (stereo not drawn),> 21400,9300,> 16700,17,> 39100,> 39100,16.7,66,24.7,50,36.9,75.2,26.2,37.1,> 39100,> 39100
CCc1ccc(S(=O)(=O)NC2=C/C(=N\c3ccccc3OC)C(=O)c3ccccc32)cc1,> 21800,1980,> 17000,> 10200,9010,10300,150,327,277,677,406,954,531,377,2760,6800
CO/C(O)=C1\C(C)=NC2=C(C(=O)CC(c3ccc(OC)c(OC)c3)C2)C1c1ccccc1F (stereo not drawn),> 24500,> 42900,> 19200,296,> 44800,> 44800,433,911,504,766,746,427,556,412,> 44800,> 44800
N=c1n(CCN2CCCCC2)c2ccccc2n1CC(O)c1ccc(Cl)c(Cl)c1 (stereo not drawn),11500,4120,> 22000,640,16000,6970,238,1430,186,346,1290,503,1270,617,21000,10400
COc1ccc(C2CC(=O)C3=C(C2)NC(=O)CC3c2ccc(C(F)(F)F)cc2)cc1OC (stereo not drawn),> 26000,> 45500,> 20300,417,> 47500,> 47500,872,1190,599,894,1110,2150,1090,1590,> 47500,> 47500
CCOC(=O)c1cccc(NC(=O)CC2C(=O)N(c3ccc(F)cc3)C(=O)N2CCC(C)C)c1 (stereo not drawn),> 23800,11800,> 18600,> 11100,> 43400,> 43400,1160,1070,593,635,950,945,1060,> 11100,> 43400,> 43400
Oc1ccc(Cl)cc1CN1CCN(c2cccc(C(F)(F)F)c2)CC1,> 19400,> 33900,> 15100,> 9070,> 35300,> 35300,886,855,2370,1550,1650,1570,2130,476,> 35300,> 35300
CCCCCCCn1ccc(=N)cc1,> 28200,> 49300,> 22000,> 13200,> 51400,> 51400,2520,10300,3100,2730,3840,2190,4160,2310,10800,> 51400
CCCO/C(O)=C1\C(C)=NC2=C(C(=O)CC(c3ccc(OC)cc3)C2)C1c1ccccc1F (stereo not drawn),> 24400,9660,> 19100,83.9,> 44600,> 44600,439,375,549,636,419,495,243,281,> 44600,> 44600
Cc1ccccc1/N=C1\C=C(NS(=O)(=O)c2ccc(F)cc2)c2ccccc2C1=O,> 19100,946,> 14900,216,6290,6130,182,114,497,435,161,221,303,98.1,3140,5880
CCN(C(C)=O)C1=C(N2CCOCC2)C(=O)c2ccccc2C1=O,3210,5670,> 13900,> 8340,> 32500,3200,692,514,348,380,467,431,611,439,2730,8990
CC(=O)c1cccc(NC(=O)C2c3ccccc3C(=O)N(CC(C)C)C2c2cccs2)c1 (stereo not drawn),> 23700,5850,> 18500,> 11100,> 43200,> 43200,284,371,196,392,411,363,414,358,> 43200,> 43200
